Laboratory results taken from ChEMBL document CHEMBL1138230, “Synthesis and SAR comparison of regioisomeric aryl naphthyridines as potent mGlu5 receptor antagonists” (Bioorg Med Chem Lett, 2007).

tested on: Rattus norvegicus; assay: Inhibition of change in hind paw weight distribution in monosodium iodoacetate-induced osteoarthritis rat model at 10 mg/kg, ip after 4 hrs; assay type: organism-based; design: dose 10 mg/kg, route intraperitoneal; settings: in vivo; call rule not given here

Row | Activity | Compound
1 | Active | COc1cc(OC)cc(-c2ccc3ccc(C)nc3n2)c1

molecular target: Metabotropic glutamate receptor 5 (Rattus norvegicus, UniProt P31424); assay: Antagonist activity at rat mGlu5 receptor expressed in CHO cells assessed as inhibition of quisqualate-stimulated calcium mobilization; assay type: functional, cell-based; settings: not given
Sequence (P31424 whole entry): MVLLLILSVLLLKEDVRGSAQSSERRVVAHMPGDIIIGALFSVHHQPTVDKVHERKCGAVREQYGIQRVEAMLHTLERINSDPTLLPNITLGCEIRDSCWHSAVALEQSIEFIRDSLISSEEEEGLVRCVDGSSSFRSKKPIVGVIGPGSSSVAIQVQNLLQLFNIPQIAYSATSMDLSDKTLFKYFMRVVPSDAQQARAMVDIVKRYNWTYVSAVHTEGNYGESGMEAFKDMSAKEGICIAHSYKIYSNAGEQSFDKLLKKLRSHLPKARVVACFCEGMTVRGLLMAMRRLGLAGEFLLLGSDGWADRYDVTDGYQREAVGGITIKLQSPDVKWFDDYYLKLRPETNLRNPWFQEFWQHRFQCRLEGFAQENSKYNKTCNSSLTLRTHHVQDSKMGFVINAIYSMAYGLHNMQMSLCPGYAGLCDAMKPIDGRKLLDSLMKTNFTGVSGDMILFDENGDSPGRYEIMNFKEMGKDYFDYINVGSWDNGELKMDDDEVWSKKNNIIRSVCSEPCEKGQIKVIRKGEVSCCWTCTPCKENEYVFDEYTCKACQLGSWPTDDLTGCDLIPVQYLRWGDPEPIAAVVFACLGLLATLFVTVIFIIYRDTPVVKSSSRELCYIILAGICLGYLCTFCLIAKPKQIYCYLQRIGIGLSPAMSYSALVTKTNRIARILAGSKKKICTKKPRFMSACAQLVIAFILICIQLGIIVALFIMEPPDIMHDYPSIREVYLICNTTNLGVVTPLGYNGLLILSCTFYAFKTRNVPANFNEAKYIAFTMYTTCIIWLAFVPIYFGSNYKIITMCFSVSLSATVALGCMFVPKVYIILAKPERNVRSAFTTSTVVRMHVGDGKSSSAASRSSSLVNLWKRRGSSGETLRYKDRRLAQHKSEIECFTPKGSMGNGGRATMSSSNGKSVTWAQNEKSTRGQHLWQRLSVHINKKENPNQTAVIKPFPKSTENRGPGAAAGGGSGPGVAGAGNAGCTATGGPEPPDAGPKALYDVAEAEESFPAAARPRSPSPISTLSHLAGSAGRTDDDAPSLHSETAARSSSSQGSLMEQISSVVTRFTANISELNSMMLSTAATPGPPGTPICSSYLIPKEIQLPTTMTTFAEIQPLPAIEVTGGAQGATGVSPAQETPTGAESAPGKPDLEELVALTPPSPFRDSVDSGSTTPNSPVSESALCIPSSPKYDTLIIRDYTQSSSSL
Method in brief: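 CHO cells stably expressing rat mGlu5; inhibition of quisqualate-stimulated calcium mobilization read by FLIPR. Values are geometric means of two or more experiments.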

Row | IC50 | Compound
2 | 0.225 µM | Cc1cccc(-c2ccc3cccnc3n2)c1
3 | 2.93 µM | Cc1cc(F)cc(-c2cc3nc(C)ccc3cn2)c1
4 | 1.84 µM | c1ccc(-c2ccc3cccnc3n2)cc1
5 | 0.468 µM | COCOc1cc(C#N)cc(-c2cc3ncccc3cn2)c1
6 | 6.57 µM | Cc1cc(F)cc(-c2cc3ncccc3cn2)c1
7 | 0.345 µM | COc1cc(OC)cc(-c2cc3nc(C)ccc3cn2)c1
8 | 18.6 µM | N#Cc1cccc(-c2cnc3cccnc3c2)c1
9 | 0.068 µM | COc1cc(C#N)cc(-c2cc3ncccc3cn2)c1
10 | 0.00619 µM | COc1cc(C#N)cc(-c2cc3nc(C)ccc3cn2)c1
11 | 0.181 µM | Cc1ccc2ccc(-c3cc(F)cc(F)c3)nc2n1
12 | 0.0479 µM | Cc1ccc2ccc(-c3cccc(Br)c3)nc2n1
13 | 0.48 µM | Cc1ccc2ccc(-c3cccc(C#N)c3)nc2n1
14 | > 30 µM | Cc1ccc2cnc(-c3ccccc3)cc2n1
15 | 0.115 µM | N#Cc1cccc(-c2ccc3cccnc3n2)c1
16 | 15.7 µM | Cc1cccc(-c2cnc3cccnc3c2)c1
17 | 0.067 µM | COc1cc(OC)cc(-c2ccc3cccnc3n2)c1
18 | 0.676 µM | Cc1cccc(-c2cc3nc(C)ccc3cn2)c1
19 | 0.277 µM | Cc1cccc(-c2ccc3ccc(C)nc3n2)c1
20 | 0.664 µM | Cc1ccc2ccc(-c3ccccc3)nc2n1
21 | 0.045 µM | Cc1ccc(-c2ccc3cccnc3n2)cc1C
22 | 6.07 µM | COc1cc(OC)cc(-c2cc3ncccc3cn2)c1
23 | 1.27 µM | Cc1cccc(-c2cc3ncccc3cn2)c1
24 | > 30 µM | Cc1cc(C)cc(-c2cnc3cccnc3c2)c1
25 | 0.177 µM | Cc1ccc2ccc(-c3cccc(Cl)c3)nc2n1
26 | 12 µM | Cc1ccc(-c2cnc3cccnc3c2)cc1C
27 | 7.9 µM | COc1cccc(-c2cc3nc(C)ccc3cn2)c1
28 | > 30 µM | c1ccc(-c2cc3ncccc3cn2)cc1
29 | 1.59 µM | N#Cc1cc(F)cc(-c2cc3ncccc3cn2)c1
30 | 0.055 µM | COc1cc(C#N)cc(-c2cnc3cccnc3c2)c1
31 | 0.0517 µM | COc1cc(OC)cc(-c2ccc3ccc(C)nc3n2)c1

tested on: Rattus norvegicus; assay: Inhibition of change in hind paw weight distribution in monosodium iodoacetate-induced osteoarthritis rat model at 10 mg/kg, ip after 2 hrs; assay type: organism-based; design: dose 10 mg/kg, route intraperitoneal; settings: in vivo

Row | Activity | Compound
32 | Active | COc1cc(OC)cc(-c2ccc3ccc(C)nc3n2)c1

tested on: Rattus norvegicus; assay: Inhibition of change in hind paw weight distribution in monosodium iodoacetate-induced osteoarthritis rat model at 10 mg/kg, ip after 6 hrs; assay type: organism-based; design: dose 10 mg/kg, route intraperitoneal; settings: in vivo

Row | Activity | Compound
33 | Active | COc1cc(OC)cc(-c2ccc3ccc(C)nc3n2)c1
